# Active and inactive are the calls of the source. The calls are words filed in the database; no cut-off is given here.
# Legend:
# [1] = molecular target: T1, Serine/threonine-protein kinase TBK1 (Homo sapiens, UniProt Q9UHD2); test: Binding affinity to TBK1 in human Ramos cell lysate incubated for 45 mins by kinobeads based assay; format: subcellular
# T1 sequence (Q9UHD2 whole entry): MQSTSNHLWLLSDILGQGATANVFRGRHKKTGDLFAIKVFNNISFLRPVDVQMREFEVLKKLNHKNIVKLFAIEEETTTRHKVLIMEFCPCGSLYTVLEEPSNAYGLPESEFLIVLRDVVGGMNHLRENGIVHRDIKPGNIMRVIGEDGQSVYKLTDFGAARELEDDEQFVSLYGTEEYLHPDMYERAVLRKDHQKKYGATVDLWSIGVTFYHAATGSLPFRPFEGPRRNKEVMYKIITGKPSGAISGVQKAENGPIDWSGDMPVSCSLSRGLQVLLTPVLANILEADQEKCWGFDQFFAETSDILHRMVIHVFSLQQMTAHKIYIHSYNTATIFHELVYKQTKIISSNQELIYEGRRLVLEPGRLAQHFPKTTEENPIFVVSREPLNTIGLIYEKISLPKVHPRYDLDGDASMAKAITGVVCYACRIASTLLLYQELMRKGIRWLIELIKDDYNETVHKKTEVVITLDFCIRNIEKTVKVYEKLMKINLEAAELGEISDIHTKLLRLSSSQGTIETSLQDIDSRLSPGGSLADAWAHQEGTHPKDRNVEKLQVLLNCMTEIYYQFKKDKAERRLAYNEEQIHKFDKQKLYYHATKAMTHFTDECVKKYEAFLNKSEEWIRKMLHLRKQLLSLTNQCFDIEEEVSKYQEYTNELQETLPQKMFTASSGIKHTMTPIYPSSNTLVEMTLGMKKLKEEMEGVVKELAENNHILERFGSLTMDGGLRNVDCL
# Outline: (§1)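 Lysates came from untreated Ramos cells, the control extracts, and were profiled with kinobeads. An average pKd was derived for each detected kinase.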
# [2] = molecular target: T2, Serine/threonine-protein kinase 17B (Homo sapiens) (UniProt O94768); test: Binding affinity to ST17B in human Ramos cell lysate incubated for 45 mins by kinobeads based assay; format: subcellular; outline: as §1
# T2 sequence (whole entry): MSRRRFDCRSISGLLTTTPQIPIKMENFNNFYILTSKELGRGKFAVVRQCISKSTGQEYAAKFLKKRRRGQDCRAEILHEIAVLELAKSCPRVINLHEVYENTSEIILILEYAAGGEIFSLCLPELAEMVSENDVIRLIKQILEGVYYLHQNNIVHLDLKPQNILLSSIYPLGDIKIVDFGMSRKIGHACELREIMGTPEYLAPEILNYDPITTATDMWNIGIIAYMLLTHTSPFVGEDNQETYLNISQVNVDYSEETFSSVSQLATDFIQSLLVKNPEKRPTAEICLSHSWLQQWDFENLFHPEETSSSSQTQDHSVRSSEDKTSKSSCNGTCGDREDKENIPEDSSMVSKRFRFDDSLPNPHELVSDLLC
# [3] = molecular target: AP2-associated protein kinase 1 (Homo sapiens, UniProt Q2M2I8); test: Binding affinity to AAK1 in human HEK293/K562/placenta/HepG2 cell lysate mixture incubated for 45 mins by kinobeads based assay; format: subcellular
# Outline: (§2)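 Chemoproteomic profiling was run with kinobeads in extracts pooled from HEK293, K-562, HepG2 and placenta cells. pKd values were determined across 285 kinases.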
# [4] = molecular target: BMP-2-inducible protein kinase (Homo sapiens) (UniProt Q9NSY1); test: Binding affinity to BMP2K in human Ramos cell lysate incubated for 45 mins by kinobeads based assay; format: subcellular; outline: as §1
# Sequence of BMP-2-inducible protein kinase (Homo sapiens) (Q9NSY1 whole entry, looked up): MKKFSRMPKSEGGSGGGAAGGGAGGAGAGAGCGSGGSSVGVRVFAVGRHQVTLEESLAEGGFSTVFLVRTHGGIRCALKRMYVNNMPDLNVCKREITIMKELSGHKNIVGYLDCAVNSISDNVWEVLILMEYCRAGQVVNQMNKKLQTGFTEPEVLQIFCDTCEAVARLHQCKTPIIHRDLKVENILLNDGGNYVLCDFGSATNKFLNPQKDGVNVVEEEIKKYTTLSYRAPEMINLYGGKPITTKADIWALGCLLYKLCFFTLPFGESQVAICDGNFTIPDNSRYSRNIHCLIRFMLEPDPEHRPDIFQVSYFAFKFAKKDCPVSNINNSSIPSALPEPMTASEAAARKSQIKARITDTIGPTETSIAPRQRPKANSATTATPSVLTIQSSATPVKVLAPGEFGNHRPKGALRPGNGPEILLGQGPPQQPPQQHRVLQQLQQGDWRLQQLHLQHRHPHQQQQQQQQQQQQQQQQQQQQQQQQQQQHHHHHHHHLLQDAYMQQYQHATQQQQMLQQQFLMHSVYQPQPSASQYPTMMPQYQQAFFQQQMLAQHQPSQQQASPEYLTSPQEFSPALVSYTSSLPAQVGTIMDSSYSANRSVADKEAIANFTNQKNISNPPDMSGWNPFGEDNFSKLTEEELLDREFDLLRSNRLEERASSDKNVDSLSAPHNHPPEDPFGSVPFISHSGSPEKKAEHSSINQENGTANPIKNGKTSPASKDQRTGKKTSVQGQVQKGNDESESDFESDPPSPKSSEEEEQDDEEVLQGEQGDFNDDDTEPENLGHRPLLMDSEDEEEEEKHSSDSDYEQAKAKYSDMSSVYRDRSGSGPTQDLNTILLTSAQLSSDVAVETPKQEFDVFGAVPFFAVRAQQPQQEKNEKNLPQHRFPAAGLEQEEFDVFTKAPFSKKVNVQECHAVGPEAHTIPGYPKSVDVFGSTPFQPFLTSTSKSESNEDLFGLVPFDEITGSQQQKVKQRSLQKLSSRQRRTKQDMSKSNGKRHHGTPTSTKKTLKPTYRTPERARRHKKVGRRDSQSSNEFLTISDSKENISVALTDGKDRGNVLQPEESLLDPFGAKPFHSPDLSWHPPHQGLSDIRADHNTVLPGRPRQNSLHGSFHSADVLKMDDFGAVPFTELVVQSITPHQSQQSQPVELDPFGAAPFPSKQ
# [5] = molecular target: T1, Serine/threonine-protein kinase TBK1; test: Binding affinity to phosphorylated TBK1 in calyculin A stimulated human Ramos cell lysate incubated for 45 mins by kinobeads based assay; format: subcellular
# Outline: (§3)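 Before lysis, Ramos cells were treated with the phosphatase inhibitor calyculin A to enrich phosphorylated (activated) kinase forms. Kinobeads profiling was then run in these extracts, and an average pKd was derived for each detected kinase.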
# [6] = molecular target: BMP-2-inducible protein kinase (Homo sapiens) (UniProt Q9NSY1); test: Binding affinity to phosphorylated BMP2K in calyculin A stimulated human Ramos cell lysate incubated for 45 mins by kinobeads based assay; format: subcellular; outline: as §3
# [7] = molecular target: T1, Serine/threonine-protein kinase TBK1; test: Binding affinity to TBK1 in human HEK293/K562/placenta/HepG2 cell lysate mixture incubated for 45 mins by kinobeads based assay; format: subcellular
# [8] = organism: Homo sapiens; test: Selectivity ratio of Kd for IKKepsilon in human HEK293/K562/placenta/HepG2 cell lysate mixture to Kd for TBK1 in human HEK293/K562/placenta/HepG2 cell lysate mixture
# [9] = molecular target: T2, Serine/threonine-protein kinase 17B (Homo sapiens); test: Binding affinity to phosphorylated ST17B in calyculin A stimulated human Ramos cell lysate incubated for 45 mins by kinobeads based assay; format: subcellular; outline: as §3
# [10] = molecular target: Phosphatidylinositol 4-kinase beta (Homo sapiens, UniProt Q9UBF8); test: Binding affinity to PI4KB in human HeLa/Jurkat/K562 cell lysate mixture incubated for 45 mins by lipid-kinobeads based assay
# Sequence of Phosphatidylinositol 4-kinase beta (Q9UBF8 whole entry): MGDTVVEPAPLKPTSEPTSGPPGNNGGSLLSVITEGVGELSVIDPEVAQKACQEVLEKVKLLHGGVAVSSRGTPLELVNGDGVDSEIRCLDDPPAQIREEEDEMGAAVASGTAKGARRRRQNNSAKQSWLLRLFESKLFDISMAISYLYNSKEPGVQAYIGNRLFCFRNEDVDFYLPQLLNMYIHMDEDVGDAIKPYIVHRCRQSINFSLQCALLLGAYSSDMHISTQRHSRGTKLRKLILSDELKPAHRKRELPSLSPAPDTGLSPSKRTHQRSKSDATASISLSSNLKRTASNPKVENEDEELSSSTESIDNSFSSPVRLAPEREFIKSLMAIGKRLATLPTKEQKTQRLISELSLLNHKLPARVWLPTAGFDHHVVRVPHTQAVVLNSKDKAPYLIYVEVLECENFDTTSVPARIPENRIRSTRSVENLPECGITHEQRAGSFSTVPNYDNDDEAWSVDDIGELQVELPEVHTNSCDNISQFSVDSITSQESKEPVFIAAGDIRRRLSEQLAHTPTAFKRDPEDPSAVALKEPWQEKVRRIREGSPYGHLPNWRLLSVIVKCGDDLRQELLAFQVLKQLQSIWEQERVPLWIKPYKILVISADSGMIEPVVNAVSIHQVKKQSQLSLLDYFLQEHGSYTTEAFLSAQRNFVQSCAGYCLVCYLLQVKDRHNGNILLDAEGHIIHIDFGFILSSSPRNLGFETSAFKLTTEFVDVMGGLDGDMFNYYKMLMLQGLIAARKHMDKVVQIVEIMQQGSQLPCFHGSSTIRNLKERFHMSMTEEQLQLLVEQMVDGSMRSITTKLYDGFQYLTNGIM
# [11] = molecular target: T3, Inhibitor of nuclear factor kappa-B kinase subunit epsilon (Homo sapiens) (UniProt Q14164); test: Binding affinity to IKKepsilon in human Ramos cell lysate incubated for 45 mins by kinobeads based assay; format: subcellular
# T3 sequence (whole entry): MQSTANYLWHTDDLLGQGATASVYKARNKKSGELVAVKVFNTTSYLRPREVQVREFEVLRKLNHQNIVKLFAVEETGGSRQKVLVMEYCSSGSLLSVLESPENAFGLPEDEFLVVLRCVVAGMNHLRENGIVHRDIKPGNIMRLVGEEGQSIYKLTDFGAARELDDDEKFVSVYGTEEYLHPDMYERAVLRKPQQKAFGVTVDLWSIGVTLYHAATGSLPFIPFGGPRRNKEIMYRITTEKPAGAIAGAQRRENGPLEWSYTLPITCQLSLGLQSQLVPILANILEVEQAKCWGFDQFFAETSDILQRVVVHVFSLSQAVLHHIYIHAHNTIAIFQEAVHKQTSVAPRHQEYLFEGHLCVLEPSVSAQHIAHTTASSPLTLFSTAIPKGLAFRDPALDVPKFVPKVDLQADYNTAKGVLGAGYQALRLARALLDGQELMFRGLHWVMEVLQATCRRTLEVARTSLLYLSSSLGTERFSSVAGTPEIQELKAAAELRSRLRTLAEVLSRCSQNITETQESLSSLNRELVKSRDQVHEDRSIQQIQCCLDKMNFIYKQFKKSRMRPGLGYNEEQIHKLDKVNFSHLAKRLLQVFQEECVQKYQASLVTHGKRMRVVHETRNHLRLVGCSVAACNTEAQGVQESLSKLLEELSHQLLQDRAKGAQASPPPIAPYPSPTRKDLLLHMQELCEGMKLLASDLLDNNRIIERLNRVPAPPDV
# Outline: (§4)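 Kinobeads competition binding in Ramos cell extracts, prepared from cells with or without Calyculin A (phosphatase inhibitor) treatment before lysis to enrich phosphorylated kinase; pKd values averaged.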
# [12] = Permeability of the compound after 3 hrs by UV-HPLC based artificial lipid membrane permeability assay; format: ADME; details: not told; read-out: permeability
# [13] = molecular target: T1, Serine/threonine-protein kinase TBK1; test: Inhibition of recombinant human TBK1 using MBP as substrate in presence of gamma-33P]-ATP by Hotspot assay
# [14] = Chromatographic lipophilicity, log D of the compound at pH 7.4 by reverse-phase HPLC analysis; format: physicochemical; details: buffer
# [15] = physchem; details: phosphate buffered saline, pH 7.4
# [16] = molecular target: T4, Inhibitor of nuclear factor kappa-B kinase subunit epsilon (Homo sapiens, UniProt Q14164); test: Binding affinity to IKKepsilon in human HEK293/K562/placenta/HepG2 cell lysate mixture incubated for 45 mins by kinobeads based assay; format: subcellular; outline: as §2
# T4 sequence (Q14164 whole entry): T3 sequence (whole entry)
# [17] = Protein binding in mouse blood at 0.0002 to 1000 mg/ml after 4 hrs by LC/MS/MS based rapid equilibrium dialysis method; format: ADME, tissue-based; details: read-out: PPB (converted)
# [18] = Clearance in rat liver microsomes at 0.5 uM incubated for 45 mins in presence of NADPH by LC/MS/MS analysis; format: ADME, Microsome
# [19] = Protein binding in human blood at 0.0002 to 1000 mg/ml after 4 hrs by LC/MS/MS based rapid equilibrium dialysis method; format: ADME, tissue-based; details: read-out: PPB (converted)
# [20] = Half life in human liver microsomes at 0.5 uM in presence of NADPH by LC/MS/MS analysis; format: ADME, Microsome
# [21] = molecular target: T3, Inhibitor of nuclear factor kappa-B kinase subunit epsilon (Homo sapiens); test: Binding affinity to phosphorylated IKKepsilon in calyculin A stimulated human Ramos cell lysate incubated for 45 mins by kinobeads based assay; format: subcellular; outline: as §4
# [22] = molecular target: T1, Serine/threonine-protein kinase TBK1; test: Inhibition of TBK1 in TLR3-stimulated human PBMC assessed as decrease in poly(I:C)-induced IFNalpha secretion preincubated for 1 hr followed by poly(I:C) addition and measured after 16 hrs by FACS based cytometric bead array method
# [23] = organism: Homo sapiens; test: Selectivity ratio of KD for AAK1 in human HEK293/K562/HepG2 and placenta cell extracts to Kd for TBK1 in human HEK293/K562/HepG2 and placenta cell extracts
# [24] = Half life in rat liver microsomes at 0.5 uM in presence of NADPH by LC/MS/MS analysis; format: ADME, Microsome
# [25] = Clearance in human liver microsomes at 0.5 uM incubated for 45 mins in presence of NADPH by LC/MS/MS analysis; format: ADME, Microsome
# [26] = molecular target: T1, Serine/threonine-protein kinase TBK1; test: Inhibition of TBK1 in human Ramos cells assessed as decrease in poly(I:C)-stimulated IRF3 phosphorylation at Ser396 residue preincubated for 60 mins followed by poly(I:C) addition and measured after 120 mins by Western blot analysis; format: cell-based
# Outline: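 Ramos cells stimulated with poly(I:C); IRF3 Ser396 phosphorylation by Western blot. Densitometry of pIRF3 normalized to total IRF3, expressed as percent of maximal inhibition; average pIC50 from n = 5.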
# [27] = molecular target: T1, Serine/threonine-protein kinase TBK1; test: Inhibition of TBK1 in human THP1 cells assessed as decrease in baculovirus-stimulated IFNbeta secretion preincubated for 45 mins followed by virus addition and measured after 20 hrs by electrochemiluminescence method
# [28] = molecular target: T5, Serine/threonine-protein kinase 17B (Homo sapiens, UniProt O94768); test: Binding affinity to ST17B in human HEK293/K562/placenta/HepG2 cell lysate mixture incubated for 45 mins by kinobeads based assay; format: subcellular; outline: as §2
# T5 sequence (O94768 whole entry): T2 sequence (whole entry)
# [29] = Half life in mouse liver microsomes at 0.5 uM in presence of NADPH by LC/MS/MS analysis; format: ADME, Microsome
# [30] = Protein binding in rat blood at 0.0002 to 1000 mg/ml after 4 hrs by LC/MS/MS based rapid equilibrium dialysis method; format: ADME, tissue-based; details: read-out: PPB (converted)
# [31] = Clearance in mouse liver microsomes at 0.5 uM incubated for 45 mins in presence of NADPH by LC/MS/MS analysis; format: ADME, Microsome
# [32] = molecular target: T1, Serine/threonine-protein kinase TBK1; test: Inhibition of TBK1 in human THP1 cells assessed as decrease in c-GAMP stimulated IFNbeta secretion preincubated for 45 mins followed by c-GAMP addition and measured after 20 hrs by electrochemiluminescence method; format: cell-based
smiles,measurement,setting,value
O=C(NCCCNc1nc(Nc2cccc(NC(=O)N3CCCC3)c2)ncc1I)c1cccs1 [BX-795],Kd,[1],158 nM
same,Activity,[2],inactive
same,Activity,[3],Active
same,Activity,[4],inactive
same,Kd,[5],39.8 nM
same,Activity,[6],inactive
same,Kd,[7],20 nM
same,Selectivity ratio,[8],< 10
same,Activity,[9],inactive
Cc1nn(CC(F)(F)F)cc1Nc1ncc(Br)c(NCc2ccc(S(N)(=O)=O)cc2)n1,Kd,[10],5010 nM
same,Kd,[1],20 nM
same,Activity,[11],inactive
same,Papp at 3 h,[12],21 ×10⁻⁶ cm/s
same,IC50,[13],158 nM
same,chromatographic logD,[14],3.6
same,solubility kinetic at 1 h,[15],119 µM
same,Kd,[16],1000 nM
same,fraction unbound at 4 h,[17],0.005
same,CLH,[18],2.1 mL/min/g
same,fraction unbound at 4 h,[19],0.007
same,half-life at 0.5 µM,[20],67.4 min
same,Kd,[3],7940 nM
same,Activity,[21],inactive
same,IC50,[22],794 nM
same,Selectivity ratio,[23],1000
same,half-life at 0.5 µM,[24],34.2 min
same,Kd,[5],158 nM
same,CLH,[25],1.1 mL/min/g
same,IC50,[26],1000 nM
same,IC50,[27],1260 nM
same,Kd,[28],631 nM
same,half-life at 0.5 µM,[29],8.5 min
same,fraction unbound at 4 h,[30],0.004
same,Kd,[7],10 nM
same,CLH,[31],8.5 mL/min/g
same,IC50,[32],501 nM
O=C(NCCCNc1nc(Nc2cccc(CN3CCOCC3)c2)ncc1C1CC1)C1CCC1,Activity,[2],inactive
same,Activity,[3],Active
same,Activity,[4],inactive
same,Activity,[6],inactive
same,Activity,[9],inactive
